These results are taken from ChEMBL document CHEMBL4715734, “Discovery of the Potent and Selective M1 PAM-Agonist N-[(3R,4S)-3-Hydroxytetrahydro-2H-pyran-4-yl]-5-methyl-4-[4-(1,3-thiazol-4-yl)benzyl]pyridine-2-carboxamide (PF-06767832): Evaluation of Efficacy and Cholinergic Side Effects” (J Med Chem, 2016).

Calls of active or inactive are those of the source. The calls are words filed in the database; no cut-off is given here.

Data set [1] is described as follows: Ratio of AUC in rat brain to fAUC in rat plasma. As to conditions: in vivo. The data set is classed as ADME, cell-free.
The target in data set [2] is T1, Muscarinic acetylcholine receptor M5 (Homo sapiens, UniProt P08912).
T1 sequence (P08912 whole entry): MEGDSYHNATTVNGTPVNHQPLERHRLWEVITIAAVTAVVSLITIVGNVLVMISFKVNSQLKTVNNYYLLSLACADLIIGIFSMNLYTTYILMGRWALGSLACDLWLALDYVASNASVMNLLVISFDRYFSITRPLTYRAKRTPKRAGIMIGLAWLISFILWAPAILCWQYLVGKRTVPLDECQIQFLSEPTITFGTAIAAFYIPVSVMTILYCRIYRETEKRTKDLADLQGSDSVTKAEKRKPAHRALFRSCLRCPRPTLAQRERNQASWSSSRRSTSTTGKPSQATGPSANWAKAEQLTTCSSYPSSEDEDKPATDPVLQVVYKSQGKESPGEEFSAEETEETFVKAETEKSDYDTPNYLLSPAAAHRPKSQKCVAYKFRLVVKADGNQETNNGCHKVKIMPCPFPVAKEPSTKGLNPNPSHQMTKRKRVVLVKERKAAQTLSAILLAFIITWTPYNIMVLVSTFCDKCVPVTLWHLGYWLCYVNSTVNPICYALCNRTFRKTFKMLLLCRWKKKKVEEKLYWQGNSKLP
Description: Agonist activity at human recombinant muscarinic M5 receptor stably expressed in CHO cells assessed as increase in intracellular calcium level up to 10 uM incubated for 10 mins by Fluo-8AM dye based FLIPR TETRA method. The data set is classed as cell-based.

Data set [3] has as its target T2, Muscarinic acetylcholine receptor M1 (Homo sapiens, UniProt P11229).
T2 sequence (P11229 whole entry): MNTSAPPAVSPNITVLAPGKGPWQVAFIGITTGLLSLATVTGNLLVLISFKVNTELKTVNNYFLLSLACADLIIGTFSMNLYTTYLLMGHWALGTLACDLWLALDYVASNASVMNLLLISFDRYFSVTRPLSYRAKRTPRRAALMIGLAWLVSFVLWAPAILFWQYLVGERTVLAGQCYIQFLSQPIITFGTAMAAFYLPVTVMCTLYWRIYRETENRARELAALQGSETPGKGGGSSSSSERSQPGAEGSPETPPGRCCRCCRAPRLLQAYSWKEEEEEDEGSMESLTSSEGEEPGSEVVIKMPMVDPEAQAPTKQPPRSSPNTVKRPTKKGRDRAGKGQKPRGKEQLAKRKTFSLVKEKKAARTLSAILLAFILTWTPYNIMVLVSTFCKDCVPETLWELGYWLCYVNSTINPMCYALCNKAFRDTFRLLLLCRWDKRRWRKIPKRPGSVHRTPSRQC
Description: Partial agonist activity at muscarinic M1 receptor (unknown origin) assessed as recruitment of beta-arrestin by Path Hunter assay. The format is cell-based, CHO.

For data set [4], the target named is T3, Muscarinic acetylcholine receptor M1 (Homo sapiens) (UniProt P11229).
T3 sequence (whole entry): T2 sequence (P11229 whole entry)
Description: Binding affinity to human muscarinic M1 receptor stably expressed in CHO cells assessed as increase in intracellular calcium level measured after 10 mins by Fluo-8AM dye based FLIPR TETRA method. The data set is classed as cell-based. As to conditions: filed as positive allosteric modulator. In general terms: Calcium flux is commonly read through the fluorescence of an indicator in the cells.

Data set [5] in a line: Unbound brain concentration in […] in Sprague-Dawley rat model at 1 mg/kg, sc measured after 1.67 hrs. The format is ADME, organism-based. As to conditions: in vivo. A digest of the protocol: (§1)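 Randomly selected animals (N=2/dose) at the end of the rat PPI study, T = 1.67 h. Dosed subcutaneously as a suspension in 0.5% methylcellulose in water. Plasma and brain concentrations were averaged.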

In data set [6] the target is cGMP-dependent 3',5'-cyclic phosphodiesterase (Homo sapiens, UniProt O00408). Description: Inhibition of PDE2A (unknown origin).
Data set [7] is described as follows: fAUC (0 to 24 hrs) in rat at 30 mg/kg, po administered for 14 days. The data set is classed as ADME, organism-based. As to conditions: in vivo, 336 h, time 14 day. In short, it runs like this:
(§2)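 2-week repeat oral dosing in rats, 0.5% methylcellulose formulation; N=4/sex/dose; doses 3, 10, 30 (males)/15 (females) mg/kg; unbound exposures reported per dose and sex.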

The nature of data set [8]: fCmax in dog at 45 mg/kg, po using spray-dried dispersion formulation. As to conditions: in vivo. The data set is classed as ADME, organism-based, Canis lupus familiaris.
The nature of data set [9]: Unbound brain concentration in amphetamine-induced C57BL/6J mouse model of hyperlocomotion at 3.2 mg/kg, sc measured after 1 hr. The format is ADME, organism-based. To be noted: in vivo. A digest of the protocol:
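Satellite PK animals from the mouse aLMA study, N=2/dose. Dosed subcutaneously with a solution in 5/15/80 DMSO/Solutol/water. Plasma and brain were sampled at T = 1 h.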

Data set [10] in a line: Toxicity in dog assessed as induction of loose stool at 3 mg/kg, po using spray-dried dispersion formulation. The data set is classed as organism-based, Canis lupus familiaris. To be noted: in vivo.
Data set [11] in a line: Positive allosteric modulation of muscarinic M2/M3 receptor in Hartley guinea pig ileum assessed as increase in donepezil-induced stimulation of contraction. As to conditions: Cavia porcellus. The format is tissue-based. In short, it runs like this: (§3)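 PAM mode used guinea pig ileum in a tissue bath. Contraction concentration–response curves were run in the presence of an EC20 of donepezil, with or without atropine.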

Data set [12] addresses T3, Muscarinic acetylcholine receptor M1 (Homo sapiens). Put plainly: Binding affinity to muscarinic M1 receptor (unknown origin) assessed as recruitment of beta-arrestin by Path Hunter assay. The format is cell-based. To be noted: CHO, filed as positive allosteric modulator.
A short description of data set [13]: Toxicity in male Beagle dog assessed as increase in maximum systolic left ventricular pressure at 3 mg/kg, po observed up to 9 hrs post last dose by telemetry. The format is organism-based, Canis lupus familiaris. As to conditions: in vivo. In short, it runs like this:
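Crossover telemetry study in dogs at three oral doses (0.3, 1 and 3 mg/kg), N=4. Endpoints were blood pressure, maximum systolic left ventricular pressure, LV +dP/dt max, activity, heart rate, and RR, QT and QTc intervals, followed up to 9 h post dose.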

Data set [14] in a line: fAUC (0 to 24 hrs) in rat at 15 mg/kg, po administered for 14 days. The data set is classed as ADME, organism-based. As to conditions: in vivo, 336 h, time 14 day. In short, it runs like this: as §2
The nature of data set [15]: Toxicity in dog assessed as emesis at 45 mg/kg, po using spray-dried dispersion formulation measured after 45 mins. The data set is classed as organism-based, Canis lupus familiaris. As to conditions: in vivo, 0.75 h. In short, it runs like this: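 Dogs received single escalating oral doses as a spray-dried dispersion (10% drug loading with HPMCAS-M). The dispersion was suspended in 0.5 wt% methylcellulose/0.5 wt% HPMCAS in 20 mM tris buffer, pH 7.4. One dog per sex per dose was used, and clinical signs were recorded.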

Data set [16] is described as follows: Unbound plasma concentration in […] in Sprague-Dawley rat model at 0.32 mg/kg, sc measured after 1.67 hrs. The data set is classed as ADME, organism-based. As to conditions: in vivo. A digest of the protocol:
as §1

A short description of data set [17]: fCmax in rat at 10 mg/kg, po administered for 14 days. The data set is classed as ADME, organism-based. To be noted: in vivo, 336 h, time 14 day. A digest of the protocol: as §2
Data set [18] can be described thus: Ratio of fAUC in dog brain to plasma. The format is ADME, cell-free, Canis lupus familiaris. As to conditions: brain and plasma, read-out: Ratio AUC.
Data set [19] is described as follows: Positive allosteric modulation of muscarinic M2/M3 receptor in Hartley guinea pig ileum assessed as increase in donepezil-induced stimulation of contraction in presence of mAChR antagonist atropine. The data set is classed as tissue-based, Cavia porcellus. A digest of the protocol: as §3
Data set [20] deals with Rattus norvegicus. Put plainly: Reversal of scopolamine-induced spatial learning in Wistar rat model at 0.32 mg/kg, po administered 15 min before training followed by 30 mins later administration with scopolamine measured after 24 hrs by Morris water maze test.
Data set [21] can be described thus: Ratio of fAUC in monkey brain to plasma. The format is ADME, cell-free, Macaca mulatta. As to conditions: rhesus monkey, brain and plasma; read-out: Ratio AUC.
Data set [22] in a line: Unbound brain concentration in CD-1 mouse at 10 mg/kg, sc measured after 2 hrs by LC-MS/MS analysis. As to conditions: in vivo. The format is ADME, organism-based.

Sequence of cGMP-dependent 3',5'-cyclic phosphodiesterase (O00408 whole entry): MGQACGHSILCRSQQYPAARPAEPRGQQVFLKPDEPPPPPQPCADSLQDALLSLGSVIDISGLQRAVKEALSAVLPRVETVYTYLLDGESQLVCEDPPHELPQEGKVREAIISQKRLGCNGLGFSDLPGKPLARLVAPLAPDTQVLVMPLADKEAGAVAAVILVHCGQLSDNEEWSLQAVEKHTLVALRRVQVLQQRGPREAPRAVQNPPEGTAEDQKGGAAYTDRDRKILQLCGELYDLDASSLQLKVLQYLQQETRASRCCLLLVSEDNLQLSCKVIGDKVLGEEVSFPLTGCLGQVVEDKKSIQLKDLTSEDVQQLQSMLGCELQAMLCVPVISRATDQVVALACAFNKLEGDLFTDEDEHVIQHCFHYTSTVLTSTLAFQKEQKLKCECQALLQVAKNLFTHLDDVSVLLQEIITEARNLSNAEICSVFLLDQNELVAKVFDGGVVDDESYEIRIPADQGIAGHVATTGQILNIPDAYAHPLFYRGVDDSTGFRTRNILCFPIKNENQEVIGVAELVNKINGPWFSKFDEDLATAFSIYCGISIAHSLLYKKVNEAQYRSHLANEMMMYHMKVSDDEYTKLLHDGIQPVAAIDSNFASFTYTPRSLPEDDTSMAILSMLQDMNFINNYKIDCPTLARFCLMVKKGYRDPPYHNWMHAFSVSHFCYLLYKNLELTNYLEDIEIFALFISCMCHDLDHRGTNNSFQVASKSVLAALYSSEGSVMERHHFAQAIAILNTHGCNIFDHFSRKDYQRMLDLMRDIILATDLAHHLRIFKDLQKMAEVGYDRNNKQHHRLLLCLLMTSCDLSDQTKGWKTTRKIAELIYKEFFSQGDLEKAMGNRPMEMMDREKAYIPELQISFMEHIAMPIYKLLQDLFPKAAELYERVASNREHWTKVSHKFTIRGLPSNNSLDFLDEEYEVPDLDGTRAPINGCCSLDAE

As a reminder, the EC50 is the concentration giving half of the maximal effect. For orientation: IC50 means the point on the concentration scale where inhibition reaches its midpoint. Regarding `Cc1cnc(C(=O)N[C@H]2CCOC[C@@H]2O)cc1Cc1ccc(-c2cscn2)cc1`, the “Ratio AUC” value in data set [1] was determined as 0.36. For the same compound, the Activity result in [2] was “Not Active”; in data set [10], “Toxic”; in data set [13] it was “Toxic”; in data set [15] it was “Toxic”; in [19], “Not Active”. Besides, the concentration for a half-maximal effect (EC50) in data set [3] was found to be 3.9 µM; in data set [11], 0.082 µM. For the same compound, the figures for the Ka in data set [4] and in data set [12] were 2 µM and 20 µM, respectively. The “Drug uptake(free)” value is 17.4 nM in [5], 85.2 nM in data set [9] and 195 nM in data set [22]. The IC50 in [6] came out at 3.09 µM. Besides, the fAUC in data set [7] worked out at 13.211 µM·h; in data set [14], 9.768 µM·h. Besides, the values for the fCmax in data set [8] and in [17] were 952 nM and 562 nM, respectively. The “Cp(f)” value in [16] was 11.9 nM. Besides, the Kp uu in data set [18] was determined as 0.3; in data set [21] it was 0.51. For the same compound, the outcome in data set [20] was Active.
